Measurements gathered from unrelated publications.
Compare with care: the assays were run in different laboratories.
Target: Serine/threonine-protein kinase 17A (STK17A, Homo sapiens, UniProt Q9UEE5)
Residues used in one study (Q9UEE5 1-414): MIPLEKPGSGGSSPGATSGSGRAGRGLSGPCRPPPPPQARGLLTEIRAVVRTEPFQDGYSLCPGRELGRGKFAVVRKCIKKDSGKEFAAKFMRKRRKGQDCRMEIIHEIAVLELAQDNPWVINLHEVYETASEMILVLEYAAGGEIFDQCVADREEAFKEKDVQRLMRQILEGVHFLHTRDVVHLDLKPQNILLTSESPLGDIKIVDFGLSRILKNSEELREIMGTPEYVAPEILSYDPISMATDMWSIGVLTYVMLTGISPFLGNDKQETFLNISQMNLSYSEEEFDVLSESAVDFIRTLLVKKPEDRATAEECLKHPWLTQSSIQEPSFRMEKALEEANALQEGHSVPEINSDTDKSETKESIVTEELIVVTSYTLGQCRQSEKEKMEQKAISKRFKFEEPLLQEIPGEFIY

| Compound | observed | action | technique | concentration | measurement | value |
| --- | --- | --- | --- | --- | --- | --- |
| CC(C)S(=O)(=O)c1ccc2nccc(Nc3ccc4sc(C5CCCC5)nc4c3)c2c1 | enzyme activity | inhibitor | – | 1 µM | activity vs control | 108% |
| Cc1cc(O)c(-c2ccc([C@@H](C)CN(C)C)cc2)c2c1[nH]c(=O)c1sccc12 | cell-free assay | inhibitor | – | 0.1 µM | inhibition | 3.3% |
| Cc1ccc(NC(=O)c2ccnc(C(F)(F)F)c2)cc1-c1cc(OCCO)nc(N2CCOCC2)c1 | binding | – | – | 1 µM | remaining binding | 91% |
| CC#CC(=O)N1CCC[C@H]1c1nc(-c2ccc(C(=O)Nc3ccccn3)cc2)c2c(N)nccn12 | enzyme activity | inhibitor | – | 1 µM | inhibition | 0% |
| COc1ccc2oc(-c3ccc4nc(N)oc4c3)c/c(=N\c3ccccc3NC(=O)CCN)c2c1 | binding | – | – | 1 µM | remaining binding | 89% |
| COc1ccc2[nH]c3c4[nH]c5ccc(OC)cc5c4c4c(c3c2c1)C(=O)NC4=O | binding | – | – | 1 µM | remaining binding | 0.4% |
| C=CC(=O)N1CCC[C@@H](n2nc(-c3ccc(Oc4ccccc4)cc3)c3c(N)ncnc32)C1 | enzyme activity | inhibitor | – | 1 µM | inhibition | 8% |
| CCCCC(=O)Nc1ccc(-c2ccc3ncn(CCC)c(=O)c3c2)cn1 | binding | – | competition with immobilised ligand | 0.5 µM | remaining binding | 100% |
